This note sets out measurements from ChEMBL document CHEMBL1287738, “Synthesis and biological evaluation of retinoid-chalcones as inhibitors of colon cancer cell growth” (Bioorg Med Chem Lett, 2010).

In this assay the test system is HT-29. In words: Growth inhibition of human HT-29 cell. Type of assay: functional, cell-based. The essentials:
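Human colon carcinoma HT-29 cells (Apc-null, wild-type β-catenin) incubated with varying concentrations of each compound for 3 days at 37°C; growth inhibition measured.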

Turning to `N#Cc1ccc(/C=C/C(=O)c2ccccc2)cc1`, it took 3.7 µM to reach half-maximal inhibition (IC50).
